One series has as its system Acinetobacter baumannii. Kind of series: Antibioflim activity in Acinetobacter baumannii ATCC 19606 after 24 hrs by general static inhibition assay. It counts as functional, ATCC 19606 = CIP 70.34 = JCM 6841. The method in brief:
(§1)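 Static biofilm inhibition: overnight wild-type culture subcultured to OD600 0.01 in LBNS (PA14) or LB (A. baumannii) containing compound (DMSO stocks), in PVC 96-well plates; covered, sealed, stationary 37 °C for 24 h. Wells washed with water, stained with 0.1% crystal violet for 30 min at ambient temperature, washed, and stain solubilized in 95% ethanol. Read-out is OD540.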

In series [1] the test system is Pseudomonas aeruginosa. Kind of series: Antibioflim activity in Pseudomonas aeruginosa PA14 after 24 hrs by general static inhibition assay. It counts as functional, organism-based. The conditions noted are these: for pIC50: Pseudomonas aeruginosa, PA14, 24 h, read-out: IC50. The method in brief:
as §1

The subject of series [2] is Pseudomonas aeruginosa. Kind of series: Antibioflim activity in Pseudomonas aeruginosa PA14 after 24 hrs by general static dispersion assay. In kind it is functional. The method in brief: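 Static dispersion: wild-type PA14 subcultured to OD600 0.05 in LBNS in PVC 96-well plates, sealed, biofilm formed stationary at room temperature for 24 h. Medium replaced with fresh medium plus compound, then stationary 37 °C for 24 h. Crystal violet 0.1% for 30 min, ethanol-solubilized, read at OD540. Percent dispersion is treated versus untreated established biofilm.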

Series [3] relates to Pseudomonas aeruginosa. Kind of series: Antibioflim activity in Pseudomonas aeruginosa PA14 at 100 uM after 24 hrs by general static inhibition assay. The conditions noted are these: PA14, 24 h. It counts as functional. In outline:
as §1

For series [4], the system named is Pseudomonas aeruginosa. Kind of series: Inhibition of biofilm formation against Pseudomonas aeruginosa PA14 after 24 hrs. Particulars: PA14, 24 h.
The subject of a further series is Caenorhabditis elegans. Kind of series: Toxicity in Caenorhabditis elegans L4 stage larva assessed as toxicity threshold after 6 to 7 days. In kind it is organism-based. Particulars: in vivo. The method in brief: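 Synchronized C. elegans N2 L1s (bleach egg prep, M9 starvation) grown on NGM/OP50 at 20 °C to L4. Two L4s per well in S medium with 5% HB101, compound 100 µM–1 mM, final DMSO 0.8–1.0%, in triplicate. Plates shaken at 22.5 °C for 6–7 days. Wells scored on day 4 and day 6/7 for clearing and population size. Threshold narrowed in 100 µM steps.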

Series [5] has as its system Pseudomonas aeruginosa. Kind of series: Antibioflim activity in Pseudomonas aeruginosa PAO1. In kind it is functional, organism-based.

Molecules are shown by their SMILES. pIC50: −log10 of the molar value. Activity calls are given as the source filed them.

Turning to `CC(=O)c1cccc(NC(=O)NCCCc2c[nH]c(N)n2)c1.Cl`, in the series on Acinetobacter baumannii, the “inhibition (INH)” value is recorded as 11%. The IC50 result with Pseudomonas aeruginosa [1] is recorded as “Not Active”. Further, the result in the series on Pseudomonas aeruginosa [2] was inactive. In the series with Pseudomonas aeruginosa [3], this compound came in with an inhibition at 100 µM of 69%.
As to `Cc1cc(C)cc(S(=O)(=O)NCCCc2c[nH]c(N)n2)c1.Cl`, in the series on Acinetobacter baumannii, the “inhibition (INH)” value came out at 17%. For the same compound, the pIC50 in the series on Pseudomonas aeruginosa [1] was 4.34. The outcome with Pseudomonas aeruginosa [2] was inactive. Besides, at 100 µM the inhibition in the series on Pseudomonas aeruginosa [3] was 87%.
Regarding `Cl.Nc1nc(CCCNC(=S)NC2CCCCC2)c[nH]1`, the “inhibition (INH)” value with Acinetobacter baumannii worked out at 14%. The pIC50 in the series on Pseudomonas aeruginosa [4] and with Pseudomonas aeruginosa [1] was 4.65 each time. The compound further showed an Activity in the series on Pseudomonas aeruginosa [2] of 25%. Moreover, the inhibition at 100 µM in the series on Pseudomonas aeruginosa [3] is 89%.
Consider `Cl.Nc1nc(CCCNS(=O)(=O)c2cccc3cccnc23)c[nH]1`, for which the “inhibition (INH)” value in the series on Acinetobacter baumannii amounted to 17%. In addition, in the series with Pseudomonas aeruginosa [1], the IC50 result is on record as “Not Active”. Also, in the series on Pseudomonas aeruginosa [2], the result was inactive. 100 µM produced 50% inhibition with Pseudomonas aeruginosa [3].
In the case of `Cl.Nc1nc(CCCNC(=S)Nc2ccccc2)c[nH]1`, in the series on Acinetobacter baumannii, the “inhibition (INH)” value amounted to 8%. Besides, the negative logarithm of the IC50 (pIC50) in the series with Pseudomonas aeruginosa [1] was 4.57. Further, the outcome with Pseudomonas aeruginosa [2] was inactive. The compound also yielded an inhibition at 100 µM in the series with Pseudomonas aeruginosa [3] of 90%.
As for `Cn1c(C(=O)NCCCc2c[nH]c(N)n2)cc(Br)c1Br` [DIHYDROSVENTRIN], in the series with Caenorhabditis elegans, the Activity was determined as 0.48 mM.
Regarding `Cl.Nc1nc(CCCNC(=O)Nc2ccc(F)c(Cl)c2)c[nH]1`, the “inhibition (INH)” value with Acinetobacter baumannii is reported as 18%. For the same compound, the pIC50 with Pseudomonas aeruginosa [4] and with Pseudomonas aeruginosa [1] was 4.59 in each case. The Activity in the series with Pseudomonas aeruginosa [2] stood at 55%. At 100 µM the inhibition in the series with Pseudomonas aeruginosa [3] was 90%.
For the compound `Cl.Nc1nc(CCCNS(=O)(=O)c2ccccc2F)c[nH]1`, the “inhibition (INH)” value in the series on Acinetobacter baumannii was found to be 11%. Also, the IC50 result in the series with Pseudomonas aeruginosa [1] is “Not Active”. The outcome with Pseudomonas aeruginosa [2] was inactive. In the series with Pseudomonas aeruginosa [3], testing at 100 µM gave an inhibition of 43%.
As for `Cl.Nc1nc(CCCNS(=O)(=O)c2ccc(Br)cc2)c[nH]1`, the “inhibition (INH)” value in the series on Acinetobacter baumannii came out at 25%. In addition, in the series with Pseudomonas aeruginosa [1], the pIC50 was 4.71. In addition, the result in the series with Pseudomonas aeruginosa [2] was inactive. Testing at 100 µM in the series with Pseudomonas aeruginosa [3] gave an inhibition of 85%.
With `Cl.Nc1nc(CCCNC(=O)Nc2ccccc2)c[nH]1`, the “inhibition (INH)” value with Acinetobacter baumannii amounted to 29%. Besides, in the series with Pseudomonas aeruginosa [1], the IC50 entry is on record as “Not Active”. Moreover, the outcome in the series with Pseudomonas aeruginosa [2] was inactive. This compound also yielded an inhibition at 100 µM with Pseudomonas aeruginosa [3] of 35%.
`CCCCCCS(=O)(=O)NCCCc1c[nH]c(N)n1.Cl`: the “inhibition (INH)” value with Acinetobacter baumannii came to 24%. Besides, the pIC50 in the series on Pseudomonas aeruginosa [4] and in the series on Pseudomonas aeruginosa [1] was 4.99 in each case. For the same compound, the Activity with Pseudomonas aeruginosa [2] is 42%; in the series with Caenorhabditis elegans, over 1 mM. In the series on Pseudomonas aeruginosa [3], this compound displayed an inhibition at 100 µM of 80%.
Turning to `Cc1ccc(F)cc1NC(=O)NCCCc1c[nH]c(N)n1.Cl`, the “inhibition (INH)” value in the series on Acinetobacter baumannii came to 12%. In the series with Pseudomonas aeruginosa [1], the pIC50 was 4.33. In the series on Pseudomonas aeruginosa [2], the result was inactive. Besides, the inhibition at 100 µM in the series with Pseudomonas aeruginosa [3] came to 81%.
With `CCCCCCc1cn(CCCc2c[nH]c(N)n2)nn1`, in the series on Caenorhabditis elegans, the Activity is over 1 mM.
`Cl.Nc1nc(CCCNS(=O)(=O)c2ccc(C(F)(F)F)cc2)c[nH]1`: the “inhibition (INH)” value in the series on Acinetobacter baumannii was 23%. The pIC50 in the series on Pseudomonas aeruginosa [1] was 4.60. The outcome in the series on Pseudomonas aeruginosa [2] was inactive. The inhibition at 100 µM with Pseudomonas aeruginosa [3] is 92%.
As for `CCCCCCCCCCCc1c[nH]c(N)n1`, the Activity in the series on Caenorhabditis elegans is given as over 1 mM.
Turning to `Nc1ncc(/C=C/CNC(=O)c2cc(Br)c(Br)[nH]2)[nH]1` [OROIDIN], the pIC50 was 3.80 in the series with Pseudomonas aeruginosa [1] and 3.72 with Pseudomonas aeruginosa [5]. Also, the Activity with Caenorhabditis elegans was 0.65 mM.
For `CCCCCCC(CCCCCC)NC(=O)CCCc1c[nH]c(N)n1`, the Activity with Caenorhabditis elegans was determined as 0.95 mM.
`Cc1ccc(S(=O)(=O)NCCCc2c[nH]c(N)n2)cc1.Cl`: the “inhibition (INH)” value in the series on Acinetobacter baumannii is reported as 8%. In addition, the IC50 entry with Pseudomonas aeruginosa [1] is “Not Active”. Besides, the result in the series with Pseudomonas aeruginosa [2] was inactive. In the series with Pseudomonas aeruginosa [3], this compound came in with an inhibition at 100 µM of 45%.
On to `CCOc1ccc(NC(=O)NCCCc2c[nH]c(N)n2)cc1.Cl`, for which the “inhibition (INH)” value in the series with Acinetobacter baumannii amounted to 11%. Also, the pIC50 in the series on Pseudomonas aeruginosa [1] was 4.30. In the series on Pseudomonas aeruginosa [2], the outcome was inactive. Moreover, in the series on Pseudomonas aeruginosa [3], the inhibition at 100 µM came to 81%.
Regarding `CCCCCCNC(=O)NCCCc1c[nH]c(N)n1.Cl`, the “inhibition (INH)” value with Acinetobacter baumannii worked out at 28%. Also, the pIC50 with Pseudomonas aeruginosa [1] is 4.45. Moreover, in the series on Pseudomonas aeruginosa [2], the outcome was inactive. Besides, the inhibition at 100 µM with Pseudomonas aeruginosa [3] was 94%.
For `Cl.Nc1nc(CCCNS(=O)(=O)c2ccc3ccccc3c2)c[nH]1` the same measures were 26%, 4.81, “inactive” and 93%.
Turning to `Cl.Nc1nc(CCCNC(=O)NCc2ccccc2)c[nH]1`, the “inhibition (INH)” value in the series on Acinetobacter baumannii amounted to 7%. In addition, the IC50 result in the series with Pseudomonas aeruginosa [1] is on record as “Not Active”. Also, the outcome in the series with Pseudomonas aeruginosa [2] was inactive. This compound also came in with an inhibition at 100 µM in the series with Pseudomonas aeruginosa [3] of 45%.
On to `Cl.Nc1nc(CCCNS(=O)(=O)c2cccc(C(=O)O)c2)c[nH]1`, for which the “inhibition (INH)” value in the series with Acinetobacter baumannii is recorded as 11%. The IC50 entry in the series with Pseudomonas aeruginosa [1] is recorded as “Not Active”. The outcome in the series with Pseudomonas aeruginosa [2] was inactive. Further, the inhibition at 100 µM in the series on Pseudomonas aeruginosa [3] came to 14%.
For `Cl.Nc1nc(CCCNC(=O)NC2CCCCCC2)c[nH]1`, in that order: under 5%, “Not Active”, “inactive” and 70%.
Take `CCCCCCNC(=O)CCCc1c[nH]c(N)n1`: the Activity with Caenorhabditis elegans is on record as over 1 mM.

Usually inhibition stands for the drop in the measured response relative to a control, in per cent. For orientation: pIC50 means the negative decadic logarithm of the IC50, by convention in mol/L.

Values taken from ChEMBL document CHEMBL1158493, “Amide isosteres of oroidin: assessment of antibiofilm activity and C. elegans toxicity” (J Med Chem, 2009).
